Consider six compounds from ChEMBL document CHEMBL1126988, “Quinolone antibacterials containing the new 7-[3-(1-aminoethyl)-1- pyrrolidinyl] side chain: the effects of the 1-aminoethyl moiety and its stereochemical configurations on potency and in vivo efficacy” (J Med Chem, 1993).

≈ marks a conversion by molar mass, not a printed value. Where only a bound is given, the exact number is not on record here.

As a reminder, the MIC is the smallest concentration in the dilution series that meets the test's criterion for growth inhibition.

Test [1] deals with Escherichia coli. The experiment in a line: Antibacterial activity in vitro against Escherichia coli Vogel. Format: functional. As to conditions: Escherichia coli; read-out: MIC. A digest of the protocol:
(§1)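 Standard microtitration broth assay against a panel of 10 Gram-positive and Gram-negative organisms. MIC read in µg/mL and averaged over multiple experiments.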

In test [2] the test system is Escherichia coli. The experiment in a line: Antibacterial activity against Escherichia coli Vogel after oral administration in mouse. Format: functional. As to conditions: Escherichia coli, po; read-out: PD50.
Test [3] concerns Escherichia coli. The experiment in a line: Antibacterial activity against Escherichia coli Vogel after subcutaneous administration in mouse. Format: functional. As to conditions: Escherichia coli, sc; read-out: PD50.
The subject of a further test is Enterobacter cloacae. In words: Minimum inhibitory concentration in vitro against Enterobacter cloacae MA 2646. As to conditions: Enterobacter cloacae; read-out: MIC. Format: functional.
A further test has as its system Enterococcus faecalis. The experiment in a line: Minimum inhibitory concentration was evaluated in vitro against Enterococcus faecalis MGH-2. The class given is functional. The conditions noted are these: Enterococcus faecalis; read-out: MIC. A digest of the protocol:
as §1

The test system of a further test is Klebsiella pneumoniae. In words: Minimum inhibitory concentration was evaluated in vitro against Klebsiella pneumoniae MGH2. The conditions noted are these: Klebsiella pneumoniae; read-out: MIC. Format: functional. A digest of the protocol: as §1
The species entered for another test is Mus musculus. The experiment in a line: Compounds were evaluated for phototoxicity no-effect dose in mouse. The class given is functional. In outline:
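Depilated female CD-1 mice, five per dose plus controls. Animals are dosed orally and then exposed daily to UV-A (320–400 nm) for 3 h, for up to 4 days or until a definite positive response. Redness or erythema relative to controls, read 24 h after irradiation, counts as positive. Reported as the highest dose with no effect (mg/kg).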

The next test deals with Providencia rettgeri. The experiment in a line: Minimum inhibitory concentration was evaluated in vitro against Providencia rettgeri M1771. Format: functional. As to conditions: Providencia rettgeri; read-out: MIC. In outline: as §1
A further test has as its system Pseudomonas aeruginosa. The experiment in a line: Minimum inhibitory concentration was evaluated in vitro against Pseudomonas aeruginosa UI-18. Format: functional. As to conditions: Pseudomonas aeruginosa; read-out: MIC. A digest of the protocol: as §1
Test [4] relates to Staphylococcus aureus. In words: Minimum inhibitory concentration was evaluated in vitro against Staphylococcus aureus H 228. Format: functional. The conditions noted are these: Staphylococcus aureus; read-out: MIC. A digest of the protocol: as §1
The subject of test [5] is Staphylococcus aureus. In words: Minimum inhibitory concentration was evaluated in vitro against Staphylococcus aureus UC 76. The class given is functional. The conditions noted are these: Staphylococcus aureus; read-out: MIC. In outline:
as §1

A further test relates to Streptococcus pneumoniae. The experiment in a line: Minimum inhibitory concentration was evaluated in vitro against Streptococcus pneumoniae SV-1. The class given is functional. As to conditions: Streptococcus pneumoniae; read-out: MIC. A digest of the protocol:
as §1

For test [6], the system named is Streptococcus pyogenes. In words: Antibacterial activity measured as mouse protection against Streptococcus pyogenes C 203 after subcutaneous administration. The class given is functional. As to conditions: Streptococcus pyogenes, C 203, sc; read-out: PD50.
Test [7] in a line: Clonogenic cytotoxicity against hamster V-79 cells. Format: functional, Cricetulus griseus, V79. A digest of the protocol:
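Chinese hamster V-79 cells grown overnight, then drug-treated for 3 h at 37 °C. Medium is replaced with fresh medium and cells are incubated 5 days to allow colony formation. IC50 (µg/mL) is the concentration inhibiting colony formation by 50% relative to control.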

Test [8] concerns Streptococcus pyogenes. The experiment in a line: Compounds were evaluated in vivo for antibacterial activity for mouse protection against Streptococcus pyogenes C 203 after oral administration. The class given is functional. As to conditions: Streptococcus pyogenes, C 203, po; read-out: PD50.
Test [9] concerns Streptococcus pyogenes. In words: Minimum inhibitory concentration was evaluated in vitro against Streptococcus pyogenes C 203. The conditions noted are these: Streptococcus pyogenes; read-out: MIC. Format: functional. In outline:
as §1

Take `Nc1c(F)c(N2CCC(N)C2)c(F)c2c1c(=O)c(C(=O)O)cn2C1CC1` (stereo unspecified): the MIC in the test with Escherichia coli [1] worked out at 0.006 µg/mL (≈ 0.0165 µM); with Enterobacter cloacae, 0.013 µg/mL (≈ 0.0357 µM); in the test on Enterococcus faecalis, 0.025 µg/mL (≈ 0.0686 µM); in the test with Klebsiella pneumoniae, 0.006 µg/mL (≈ 0.0165 µM); in the test with Providencia rettgeri, 0.025 µg/mL (≈ 0.0686 µM); with Pseudomonas aeruginosa it was 0.05 µg/mL (≈ 0.137 µM). Besides, the MIC in the test with Staphylococcus aureus [4] stood at 0.013 µg/mL (≈ 0.0357 µM); with Staphylococcus aureus [5] it was 6 ng/mL (≈ 0.0165 µM); in the test on Streptococcus pneumoniae, 6 ng/mL (≈ 0.0165 µM); in the test on Streptococcus pyogenes [9] it was 0.025 µg/mL (≈ 0.0686 µM). In addition, the ED50 in the test with Escherichia coli [2] was 1 mg/kg; with Escherichia coli [3], 0.3 mg/kg; with Streptococcus pyogenes [6], 8 mg/kg; in the test on Streptococcus pyogenes [8], 28 mg/kg. This compound came in with a Dose in the test filed under Mus musculus of 55 mg/kg. Moreover, the Cytotoxicity in test [7] was found to be 15 µg/mL.

Turning to `COc1c(N2CC[C@H]([C@@H](C)N)C2)c(F)cc2c(=O)c(C(=O)O)cn(C3CC3)c12` (racemic), the MIC with Escherichia coli [1] amounted to 0.025 µg/mL (≈ 0.0642 µM); with Enterobacter cloacae, 0.05 µg/mL (≈ 0.128 µM); in the test with Enterococcus faecalis, 0.006 µg/mL (≈ 0.0154 µM); in the test with Klebsiella pneumoniae, 0.05 µg/mL (≈ 0.128 µM); in the test on Providencia rettgeri it was 0.05 µg/mL (≈ 0.128 µM); with Pseudomonas aeruginosa, 0.4 µg/mL (≈ 1.03 µM). The MIC came out at 0.006 µg/mL (≈ 0.0154 µM) in the test with Staphylococcus aureus [4], 3 ng/mL (≈ 0.0077 µM) with Staphylococcus aureus [5], 3 ng/mL (≈ 0.0077 µM) with Streptococcus pneumoniae and 0.003 µg/mL (≈ 0.0077 µM) in the test on Streptococcus pyogenes [9]. For the same compound, the ED50 with Escherichia coli [2] was determined as 4 mg/kg; with Escherichia coli [3] it was 1 mg/kg; with Streptococcus pyogenes [6] it was 0.3 mg/kg; in the test with Streptococcus pyogenes [8], 1 mg/kg. Moreover, the Dose in the test filed under Mus musculus was greater than 100 mg/kg. This compound came in with a Cytotoxicity in test [7] of less than 7.8 µg/mL.

Consider `CNC(C)C1CCN(c2nc3c(cc2F)c(=O)c(C(=O)O)cn3-c2ccc(F)cc2F)C1` (racemic), for which the MIC worked out at 0.4 µg/mL (≈ 0.896 µM) in the test on Escherichia coli [1]; 0.8 µg/mL (≈ 1.79 µM) in the test with Enterobacter cloacae; 0.2 µg/mL (≈ 0.448 µM) in the test with Enterococcus faecalis; 0.8 µg/mL (≈ 1.79 µM) in the test with Klebsiella pneumoniae; 1.6 µg/mL (≈ 3.58 µM) in the test on Providencia rettgeri; 3.1 µg/mL (≈ 6.94 µM) in the test with Pseudomonas aeruginosa. Further, the MIC in the test on Staphylococcus aureus [4] amounted to 0.1 µg/mL (≈ 0.224 µM); in the test on Staphylococcus aureus [5], 25 ng/mL (≈ 0.056 µM); in the test with Streptococcus pneumoniae, 25 ng/mL (≈ 0.056 µM); in the test on Streptococcus pyogenes [9] it was 0.05 µg/mL (≈ 0.112 µM). Moreover, the ED50 in the test on Escherichia coli [2] stood at 6 mg/kg; in the test with Escherichia coli [3], 2 mg/kg; in the test on Streptococcus pyogenes [6], 1 mg/kg; in the test on Streptococcus pyogenes [8] it was 4 mg/kg. For the same compound, the Dose in the test filed under Mus musculus is greater than 100 mg/kg. For the same compound, the Cytotoxicity in test [7] stood at 310 µg/mL.

`COc1c(N2CCC(N)C2)c(F)cc2c(=O)c(C(=O)O)cn(C3CC3)c12` (stereo unspecified): the MIC in the test with Escherichia coli [1] came to 0.025 µg/mL (≈ 0.0692 µM); in the test with Enterobacter cloacae, 0.025 µg/mL (≈ 0.0692 µM); in the test with Enterococcus faecalis it was 0.05 µg/mL (≈ 0.138 µM); with Klebsiella pneumoniae it was 0.05 µg/mL (≈ 0.138 µM); with Providencia rettgeri, 0.1 µg/mL (≈ 0.277 µM); in the test with Pseudomonas aeruginosa it was 0.2 µg/mL (≈ 0.553 µM). Moreover, the MIC in the test with Staphylococcus aureus [4] stood at 0.05 µg/mL (≈ 0.138 µM); with Staphylococcus aureus [5], 13 ng/mL (≈ 0.036 µM); in the test with Streptococcus pneumoniae, 25 ng/mL (≈ 0.0692 µM); with Streptococcus pyogenes [9], 0.025 µg/mL (≈ 0.0692 µM). Besides, the ED50 turned out to be 3 mg/kg in the test with Escherichia coli [2], 0.4 mg/kg in the test with Escherichia coli [3], 3 mg/kg with Streptococcus pyogenes [6] and 10 mg/kg in the test with Streptococcus pyogenes [8]. This compound registered a Dose in the test filed under Mus musculus greater than 100 mg/kg. In addition, in test [7], the Cytotoxicity came to 45 µg/mL.

`CCN[C@H](C)[C@H]1CCN(c2c(F)cc3c(=O)c(C(=O)O)cn(C4CC4)c3c2OC)C1` (racemic): the minimal inhibitory concentration (MIC) stood at 0.1 µg/mL (≈ 0.24 µM) in the test on Escherichia coli [1]; 0.1 µg/mL (≈ 0.24 µM) with Enterobacter cloacae; 0.025 µg/mL (≈ 0.0599 µM) in the test on Enterococcus faecalis; 0.2 µg/mL (≈ 0.479 µM) in the test on Klebsiella pneumoniae; 0.4 µg/mL (≈ 0.958 µM) with Providencia rettgeri; 3.1 µg/mL (≈ 7.43 µM) in the test on Pseudomonas aeruginosa. The MIC was 0.013 µg/mL (≈ 0.0311 µM) with Staphylococcus aureus [4], 3 ng/mL (≈ 0.00719 µM) with Staphylococcus aureus [5], 6 ng/mL (≈ 0.0144 µM) in the test on Streptococcus pneumoniae and 0.006 µg/mL (≈ 0.0144 µM) in the test with Streptococcus pyogenes [9]. Also, the ED50 turned out to be 5 mg/kg in the test with Escherichia coli [2], 2 mg/kg in the test with Escherichia coli [3], 0.2 mg/kg with Streptococcus pyogenes [6] and 0.5 mg/kg in the test on Streptococcus pyogenes [8]. This compound also displayed a Dose in the test filed under Mus musculus greater than 100 mg/kg. The compound further returned a Cytotoxicity in test [7] of 110 µg/mL.

As to `C[C@@H](N)[C@H]1CCN(c2c(F)c(N)c3c(=O)c(C(=O)O)cn(C4CC4)c3c2F)C1` (racemic), the MIC with Escherichia coli [1] came out at 0.013 µg/mL (≈ 0.0331 µM); in the test on Enterobacter cloacae, 0.013 µg/mL (≈ 0.0331 µM); with Enterococcus faecalis, 0.003 µg/mL (≈ 0.00765 µM); with Klebsiella pneumoniae, 0.013 µg/mL (≈ 0.0331 µM); in the test on Providencia rettgeri, 0.025 µg/mL (≈ 0.0637 µM); in the test with Pseudomonas aeruginosa, 0.4 µg/mL (≈ 1.02 µM). In addition, the MIC was found to be 0.003 µg/mL (≈ 0.00765 µM) in the test on Staphylococcus aureus [4], 3 ng/mL (≈ 0.00765 µM) in the test on Staphylococcus aureus [5], 3 ng/mL (≈ 0.00765 µM) in the test on Streptococcus pneumoniae and 0.003 µg/mL (≈ 0.00765 µM) with Streptococcus pyogenes [9]. The ED50 was 2 mg/kg in the test with Escherichia coli [2], 0.3 mg/kg with Escherichia coli [3], 0.1 mg/kg with Streptococcus pyogenes [6] and 0.6 mg/kg with Streptococcus pyogenes [8]. In the test listed under Mus musculus, this compound came in with a Dose of less than 30 mg/kg. Further, in test [7], the Cytotoxicity is less than 7.8 µg/mL.
